The structures appear in SMILES notation. Activity calls are given as the source filed them. No cut-off for these calls is given here. Bounds are passed on as bounds.

The text below walks through data of ChEMBL document CHEMBL6134776, “New anti-ovarian cancer quinolone derivatives acting by modulating microRNA processing machinery” (RSC Med Chem, 2025).

The subject of data set [1] is SK-OV-3. As to the kind of experiment: Antiproliferative activity against human SK-OV-3 cells assessed as growth inhibition measured after 72 hrs. The class given is functional. An outline of the steps: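 100 000 SKOV-3 or Wi-38 cells per 35 mm dish, allowed to adhere, then given compound at scalar concentrations. First pass ran up to 200 μM (SKOV-3) or 250 μM (Wi-38), then a narrowed range. Cells counted after 72 h and GI50/CC50 taken by linear regression with 95% CI. Three experiments in triplicate, three counts per sample.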

A further data set deals with A549. As to the kind of experiment: Antiproliferative activity against human A549 cells assessed as growth inhibition at 30 uM measured after 72 hrs. The class given is functional, cell-based. The gist of the method: (§1)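 Cells dosed at 30 μM for 72 h in RPMI 1640 (A2780, SKOV-3) or DMEM (MCF-7, A549, HCT-116), 10% FBS, 37 °C, 5% CO2. Total and viable cell numbers taken by trypan blue with an automated counter. Viable cells given as % of DMSO; dead cells as a percentage. At least three independent experiments.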

The subject of data set [2] is Cisplatin-resistant A2780. As to the kind of experiment: Antiproliferative activity against human Cisplatin-resistant A2780 cells assessed as growth inhibition at 30 uM measured after 48 hrs.
Data set [3] has as its system A2780. Briefly: Induction of cell death in human A2780 cells assessed as reduction in total number of cells at 30 uM incubated for 72 hrs by trypan blue staining based analysis. It is filed as functional. An outline of the steps: as §1
In a further data set the test system is HeLa. Briefly: Induction of miR-21-5p biogenesis in human HeLa cells assessed as decrease in renilla luciferase activity at 50 uM measured after 6 hrs by dual-luciferase reporter assay. A general note: Reporter assays use an easily measured gene product as a stand-in for the process of interest.
Data set [4] addresses T1, DNA topoisomerase 1 (Homo sapiens) (UniProt P11387).
T1 sequence (whole entry): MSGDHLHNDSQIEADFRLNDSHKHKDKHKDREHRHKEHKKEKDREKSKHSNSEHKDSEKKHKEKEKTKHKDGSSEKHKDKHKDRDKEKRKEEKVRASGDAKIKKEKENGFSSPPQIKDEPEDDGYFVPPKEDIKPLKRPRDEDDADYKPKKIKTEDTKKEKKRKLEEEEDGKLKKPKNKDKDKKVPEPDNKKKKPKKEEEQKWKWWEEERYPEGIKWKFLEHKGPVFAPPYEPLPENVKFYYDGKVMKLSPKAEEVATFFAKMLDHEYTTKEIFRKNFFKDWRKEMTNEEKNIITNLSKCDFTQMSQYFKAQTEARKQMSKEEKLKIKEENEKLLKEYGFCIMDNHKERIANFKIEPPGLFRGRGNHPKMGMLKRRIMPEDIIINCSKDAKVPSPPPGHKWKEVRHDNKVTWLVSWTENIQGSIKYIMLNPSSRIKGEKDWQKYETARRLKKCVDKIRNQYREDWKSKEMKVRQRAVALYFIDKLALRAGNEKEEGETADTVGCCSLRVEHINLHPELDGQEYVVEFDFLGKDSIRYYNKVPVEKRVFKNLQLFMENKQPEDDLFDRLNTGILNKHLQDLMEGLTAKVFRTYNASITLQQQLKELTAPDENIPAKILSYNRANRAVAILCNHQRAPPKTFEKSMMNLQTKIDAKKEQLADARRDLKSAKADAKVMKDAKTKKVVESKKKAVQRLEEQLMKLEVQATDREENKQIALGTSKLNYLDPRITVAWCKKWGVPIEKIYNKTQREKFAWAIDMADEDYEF
Briefly: Inhibition of human topoisomerase I at 100 uM by spectrophotometric analysis.

Data set [5] relates to SK-OV-3. As to the kind of experiment: Effect on cleaved PARP1 level in human SK-OV-3 cells by Western blot analysis. The class given is functional, cell-based. The gist of the method: (§2)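 SKOV-3 and A2780 given 30 μM compound for 72 h. Protein extracts run on 4–12% bis–tris gels and blotted to nitrocellulose, blocked in 5% milk. Probed for cleaved PARP and Bcl-XL, with β-actin as loading control.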

The species named for the next data set is Homo sapiens. Briefly: Inhibition of human topoisomerase II at 100 uM by spectrophotometric analysis.
Data set [6] concerns SK-OV-3. Briefly: Induction of cell death in human SK-OV-3 cells assessed as reduction in total number of cells at 30 uM incubated for 72 hrs by trypan blue staining based analysis. It is filed as functional. The gist of the method: as §1
Data set [7] relates to SK-HEP1. As to the kind of experiment: Antiproliferative activity against TRBP knockout human SK-HEP1cells assessed as growth inhibition at 30 uM measured after 48 hrs by CCK-8 method. The class given is functional, cell-based. An outline of the steps: (§3)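 HCCLM3 and SK-Hep-1 cells, TRBP wild-type and knockout, seeded at 10 000 cells/well and left to adhere overnight. Treated 48 h alongside a 0.1% DMSO negative control and a 125 μM enoxacin positive control. Viability read with 10% CCK-8 in DMEM, 30 min at 37 °C, at 450 nm.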
Background: Formazan colour is commonly taken as a measure of viable cells.

The next data set concerns HCT-116. As to the kind of experiment: Antiproliferative activity against human HCT-116 cells assessed as growth inhibition at 30 uM measured after 72 hrs. It is filed as functional, cell-based. An outline of the steps: as §1
The subject of the next data set is MCF7. As to the kind of experiment: Antiproliferative activity against human MCF7 cells assessed as growth inhibition at 30 uM measured after 72 hrs. It is filed as functional, cell-based. The gist of the method:
as §1

The subject of data set [8] is HCCLM3. Briefly: Antiproliferative activity against TRBP knockout human HCCLM3 cells assessed as growth inhibition at 30 uM measured after 48 hrs by CCK-8 method. It is filed as functional, cell-based. The gist of the method:
as §3

The test system of data set [9] is HCCLM3. As to the kind of experiment: Antiproliferative activity against wild type human HCCLM3 cells assessed as growth inhibition at 30 uM measured after 48 hrs by CCK-8 method relative to control. It is filed as functional, cell-based. The gist of the method:
as §3

In data set [10] the test system is A2780. Briefly: Downregulation of Bcl-Xl level in human A2780 cells by Western blot analysis. It is filed as functional, cell-based. An outline of the steps: as §2
A general note: In western blotting, separated proteins are transferred to a membrane and probed.

For data set [11], the system named is SK-OV-3. As to the kind of experiment: Effect on Bcl-Xl level in human SK-OV-3 cells by Western blot analysis. It is filed as functional, cell-based. An outline of the steps:
as §2

In another data set the test system is HEK-293T. As to the kind of experiment: Induction of RNAi enhancing activity in HEK293T cells transfected with shGAPDH assessed as decrease in amount of GAPDH mRNA at 50 uM incubated for 48 hrs by qRT-PCR. It is filed as functional, cell-based. The conditions noted are these: Homo sapiens. The gist of the method: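 HEK-293T stably expressing shGAPDH or scrambled shRNA (lentiviral transduction, puromycin 3 μg mL−1 selection) treated 48 h at 50 μM. GAPDH mRNA measured by qRT-PCR against ATP5O, relative to sh-Scr/DMSO set to 1. At least three independent experiments.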

Data set [12] deals with A2780. Briefly: Antiproliferative activity against human A2780 cells assessed as growth inhibition at 30 uM measured after 72 hrs. It is filed as functional, cell-based. An outline of the steps:
as §1

Data set [13] deals with A2780. As to the kind of experiment: Induction of cell death in human A2780 cells assessed as increase in percentage of dead cells at 30 uM incubated for 72 hrs by trypan blue staining based analysis. It is filed as functional. The gist of the method: as §1
Data set [14] deals with A2780. As to the kind of experiment: Antiproliferative activity against human A2780 cells assessed as growth inhibition at 30 uM measured after 48 hrs in presence of cisplatin.
The test system of data set [15] is SK-HEP1. As to the kind of experiment: Antiproliferative activity against TRBP knockout human SK-HEP1 cells assessed as growth inhibition at 50 uM measured after 48 hrs by CCK-8 method. It is filed as functional, cell-based. The gist of the method:
as §3

Data set [16] has as its system Cisplatin-resistant A2780. As to the kind of experiment: Antiproliferative activity against human Cisplatin-resistant A2780 cells assessed as growth inhibition at 30 uM measured after 48 hrs in presence of cisplatin.
The test system of data set [17] is A2780. Briefly: Upregulation of cleaved PARP1 level in human A2780 cells by Western blot analysis. It is filed as functional, cell-based. The gist of the method: as §2
The subject of data set [18] is SK-HEP1. As to the kind of experiment: Antiproliferative activity against wild type human SK-HEP1 cells assessed as growth inhibition at 30 uM measured after 48 hrs by CCK-8 method. The class given is functional, cell-based. An outline of the steps:
as §3

Data set [19] has as its system SK-HEP1. As to the kind of experiment: Antiproliferative activity against wild type human SK-HEP1 cells assessed as growth inhibition at 50 uM measured after 48 hrs by CCK-8 method. The class given is functional, cell-based. An outline of the steps: as §3
The next data set relates to SKOV-3 (Homo sapiens). As to the kind of experiment: Antiproliferative activity against human SKOV-3 cells assessed as growth inhibition measured after 72 hrs.

Regarding `CC(C)(C)n1cc(C(=O)O)c(=O)c2cc(N)c(N3CCc4ccccc43)cc21`, the GI50 in the data set on SK-OV-3 [1] is greater than 100 µM.
As for `O=C(O)c1cn(C2CC2)c2cc(N3CCc4ccccc4C3)c(F)cc2c1=O`, the outcome (in the data set with A549; in data set [2]; in the data set on A2780 [3]; with HeLa; in the data set on SK-OV-3 [6]; in the data set with HCT-116) was Active. Besides, the outcome in the data set on MCF7, in the data set with HCCLM3 [9], in the data set with A2780 [10], in the data set with HEK-293T, in the data set on A2780 [12] and in the data set with A2780 [13] was Active. Also, the result (in the data set with A2780 [14]; in data set [16]; with A2780 [17]; in the data set on SK-HEP1 [19]) was Active. Besides, the inhibition result (in data set [4]; in the data set listed under Homo sapiens) was “inactive” in each case. In addition, the outcome with SK-OV-3 [5], with SK-HEP1 [7], in the data set on HCCLM3 [8], with SK-OV-3 [11], with SK-HEP1 [15] and in the data set on SK-HEP1 [18] was inactive.
Regarding `Cc1c(N2CC(C)OC(C)C2)c(N)cc2c(=O)c(C(=O)O)cn(C3CC3)c12` (stereo not drawn), the GI50 in the data set on SK-OV-3 [1] was 100 µM.
Consider `Cc1c(N2CCCCC2)c(N)cc2c(=O)c(C(=O)O)cn(C3CC3)c12`, for which the GI50 in the data set on SK-OV-3 [1] is greater than 100 µM.
As to `Nc1cc2c(=O)c(C(=O)O)cn(C3CC3)c2cc1N1CCc2ncncc2C1`, the GI50 at 72 h in the data set with SKOV-3 (Homo sapiens) was no less than 25 µM.
Turning to `Cc1c(N2CCOCC2)c(N)cc2c(=O)c(C(=O)O)cn(C3CC3)c12`, the GI50 in the data set with SK-OV-3 [1] was greater than 100 µM.
Turning to `Cc1c(NCCN2CCCCC2)c(N)cc2c(=O)c(C(=O)O)cn(C3CC3)c12`, the GI50 at 72 h in the data set with SKOV-3 (Homo sapiens) was no less than 25 µM.
With `Cc1c(N2Cc3ccccc3C2)c(N)cc2c(=O)c(C(=O)O)cn(C3CC3)c12`, the 50% growth inhibitory concentration (GI50) at 72 h with SKOV-3 (Homo sapiens) is no less than 25 µM.
In the case of `Cc1c(N2CCC3CCCCC3C2)c(N)cc2c(=O)c(C(=O)O)cn(C3CC3)c12` (stereo not drawn), in the data set on SK-OV-3 [1], the GI50 was greater than 100 µM.
For `Cc1c(N2CCC(O)CC2)c(N)cc2c(=O)c(C(=O)O)cn(C3CC3)c12`, the GI50 in the data set with SK-OV-3 [1] was greater than 100 µM.

What is called GI50 is the concentration giving 50% growth inhibition.
